Experiments:
[1] = test system: Mus musculus; assay: Antinociceptive activity against radiant heat-induced nociception in CD1 mouse assessed as tail withdrawal latency at 1 mg/kg, po measured after 15 to 120 mins postdose by tail flick test in presence of 0.1 to 1 mg/kg, ip alpha-1-adrenergic receptor antagonist prazosin administered 15 mins before compound infusion; assay type: functional
Outline: (§1)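 Male CD-1 mice given prazosin ip (0.1 or 1 mg/kg) 15 min before oral dosing at 1 mg/kg. Tail flick: radiant heat 3–4 cm from the tail tip, cut-off 15 s. Hot plate: 48.5 °C, cut-off 60 s. Baseline is the mean of three readings 15 min apart. Latency followed over time and expressed as %MPE.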

[2] = test system: Mus musculus; assay: (§2) Antinociceptive activity against thermal nociception in po dosed CD1 mouse assessed as increase in latency period to elicit jumping or hind paw licking measured after 15 to 90 mins postdose by hot plate method in presence of 2 mg/kg, ip nicotinic receptor antagonist mecamylamine hydrochloride administered 30 mins before compound infusion; assay type: functional
Outline: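 Antagonist given ip 30 min before oral dosing (naloxone 1, mecamylamine 2, yohimbine 2, CGP 35348 50 mg/kg). Hot plate at 48.5 ± 0.1 °C inside a cylinder, cut-off 60 s; latencies at 15–90 min as %MPE. Peak-time quantal response (≥50% MPE); ED50 from at least four groups of six male CD-1 mice.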

[3] = molecular target: T1, Alpha-2C adrenergic receptor (Homo sapiens) (UniProt P18825); assay: Inhibition of radioligand binding to human adrenergic Alpha-2C receptor at 10 uM after 60 mins
T1 sequence (whole entry): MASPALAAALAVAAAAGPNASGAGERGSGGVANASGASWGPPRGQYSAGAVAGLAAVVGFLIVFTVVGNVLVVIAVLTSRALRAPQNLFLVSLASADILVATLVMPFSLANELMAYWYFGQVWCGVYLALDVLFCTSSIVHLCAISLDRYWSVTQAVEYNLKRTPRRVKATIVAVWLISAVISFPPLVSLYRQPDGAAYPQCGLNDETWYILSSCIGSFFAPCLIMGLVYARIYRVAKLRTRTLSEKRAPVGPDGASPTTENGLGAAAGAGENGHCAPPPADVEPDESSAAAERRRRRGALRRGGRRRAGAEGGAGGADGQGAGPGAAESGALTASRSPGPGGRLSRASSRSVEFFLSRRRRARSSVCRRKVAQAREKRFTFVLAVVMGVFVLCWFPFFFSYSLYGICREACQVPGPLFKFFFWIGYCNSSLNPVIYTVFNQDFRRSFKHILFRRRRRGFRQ

[4] = test system: Mus musculus; assay: Antinociceptive activity against radiant heat-induced nociception in po dosed CD1 mouse assessed as increase in tail withdrawal latency measured after 15 to 120 mins postdose by tail flick test; assay type: functional
Outline: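 Male CD-1 mice, 25–30 g; oral dosing. Radiant heat focused 3–4 cm from tail tip of hand-restrained mice; tail withdrawal latency recorded, cutoff 15 s at 15 V. Baseline = mean of three readings 15 min apart; latency at 15–120 min.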

[5] = test system: Mus musculus; assay: (§3) Antinociceptive activity against radiant heat-induced nociception in po dosed CD1 mouse assessed as increase in tail withdrawal latency measured after 15 to 120 mins postdose by tail flick test in presence of 2 mg/kg, ip nicotinic receptor antagonist mecamylamine hydrochloride administered 30 mins before compound infusion; assay type: functional
Outline: (§4)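 Antagonist given ip 30 min before oral dosing (naloxone 1, mecamylamine 2, yohimbine 2, CGP 35348 50 mg/kg). Tail flick with radiant heat at the tail tip, cut-off 15 s; latencies at 15–120 min converted to %MPE. Peak-time quantal response (≥50% MPE); ED50 from at least four groups of six male CD-1 mice.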

[6] = test system: Mus musculus; assay: as §2, with “as” for “as increase in”, “licking at 1 mg/kg, po” for “licking”, “0.1 to 1” for “2”, “alpha-1-adrenergic” for “nicotinic”, “prazosin” for “mecamylamine hydrochloride”, “15” for “30”; assay type: functional; outline: as §1
[7] = test system: Mus musculus; assay: Ratio of compound ED50 to morphine ED50 for antinociceptive activity against radiant heat-induced nociception in icv dosed CD1 mouse; assay type: functional
Outline: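 Male CD-1 mice (25–30 g) given the compound or morphine hydrochloride into the right lateral ventricle. Tail flick used radiant heat focused 3–4 cm from the tail tip, with a 15 s cutoff, and latency was read at 15–120 min. %MPE was made quantal at peak time. ED50 came from at least four groups of six mice, and both ED50s were obtained the same way.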

[8] = test system: Mus musculus; assay: as §3, with “alpha-2-adrenergic” for “nicotinic”, “yohimbine” for “mecamylamine”; assay type: functional; outline: as §4
[9] = molecular target: T2, Alpha-2A adrenergic receptor (Homo sapiens, UniProt P08913); assay: Displacement of [3H][…] from human recombinant adrenergic alpha2A receptor expressed in insect Sf9 cells after 60 mins
T2 sequence (P08913 whole entry): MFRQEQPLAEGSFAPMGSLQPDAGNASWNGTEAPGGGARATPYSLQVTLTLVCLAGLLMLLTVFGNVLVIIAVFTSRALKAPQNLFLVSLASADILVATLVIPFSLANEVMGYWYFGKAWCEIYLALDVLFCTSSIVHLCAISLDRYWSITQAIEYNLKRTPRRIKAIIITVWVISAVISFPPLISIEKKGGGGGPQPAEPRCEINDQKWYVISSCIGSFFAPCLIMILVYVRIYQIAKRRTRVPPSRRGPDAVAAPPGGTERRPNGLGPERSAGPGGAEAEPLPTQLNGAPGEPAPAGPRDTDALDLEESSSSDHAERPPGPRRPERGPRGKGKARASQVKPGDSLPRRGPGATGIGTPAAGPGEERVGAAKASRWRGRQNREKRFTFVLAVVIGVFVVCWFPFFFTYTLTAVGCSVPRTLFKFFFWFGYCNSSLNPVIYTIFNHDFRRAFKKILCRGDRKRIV

[10] = test system: Mus musculus; assay: Antinociceptive activity against thermal nociception in po dosed CD1 mouse assessed as increase in latency period to elicit jumping or hind paw licking measured after 15 to 90 mins postdose by hot plate method; assay type: functional
[11] = molecular target: T3, Alpha-1B adrenergic receptor (Rattus norvegicus, UniProt P15823); assay: Displacement of [3H]prazosin from adrenergic Alpha-1B receptor in Wistar rat liver membrane after 60 mins; assay type: cell membranes
T3 sequence (P15823 whole entry): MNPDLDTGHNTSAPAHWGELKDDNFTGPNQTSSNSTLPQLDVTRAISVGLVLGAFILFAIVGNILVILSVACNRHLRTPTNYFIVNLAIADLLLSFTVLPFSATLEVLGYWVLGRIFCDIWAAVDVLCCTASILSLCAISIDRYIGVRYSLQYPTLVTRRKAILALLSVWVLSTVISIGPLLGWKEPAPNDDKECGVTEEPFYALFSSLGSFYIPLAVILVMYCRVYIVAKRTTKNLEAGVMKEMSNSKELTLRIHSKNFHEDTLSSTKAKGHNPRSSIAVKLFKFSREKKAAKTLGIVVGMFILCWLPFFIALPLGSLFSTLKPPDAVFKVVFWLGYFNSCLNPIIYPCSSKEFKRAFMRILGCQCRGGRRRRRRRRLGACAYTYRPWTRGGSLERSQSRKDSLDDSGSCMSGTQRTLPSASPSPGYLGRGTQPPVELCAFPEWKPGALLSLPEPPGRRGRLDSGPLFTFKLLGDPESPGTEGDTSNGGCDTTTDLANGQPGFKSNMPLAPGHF

C=Cc1c(C)nn(CCCN2CCN(c3ccc(C)cc3)CC2)c(=O)c1N
Activity [1]: 120 min | ED50 [2]: 0.7 mg/kg | Emax [3]: 71% | ED50 [4]: 0.8 mg/kg | ED50 [5]: 2.3 mg/kg | Activity [6]: 120 min | Ratio ED50 [7]: 3 | ED50 [8]: 6.1 mg/kg | IC50 [9]: 320 nM | ED50 [10]: 0.5 mg/kg | IC50 [11]: 102 nM
